Assay [1] deals with Mu-type opioid receptor (Cavia porcellus) (UniProt P97266). Kind of assay: Sensitivity to naloxone against Opioid receptor mu 1 in the guinea pig ileum assay. Type of assay: functional, tissue-based. In a few lines: (§1)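 Ke for naloxone as antagonist in the isolated tissue assay. It was derived from the ratio of agonist IC50 values measured with and without a fixed naloxone concentration.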

Assay [2] in a line: Ki ratio measured as inhibitory effect against delta and mu opioid receptors.
In assay [3] the target is Delta-type opioid receptor (Mus musculus) (UniProt P32300). Kind of assay: […] in mouse vas deferens assay for Opioid receptor delta 1. Type of assay: functional. In a few lines: as §1
Chain of Delta-type opioid receptor (Mus musculus) (P32300 whole entry): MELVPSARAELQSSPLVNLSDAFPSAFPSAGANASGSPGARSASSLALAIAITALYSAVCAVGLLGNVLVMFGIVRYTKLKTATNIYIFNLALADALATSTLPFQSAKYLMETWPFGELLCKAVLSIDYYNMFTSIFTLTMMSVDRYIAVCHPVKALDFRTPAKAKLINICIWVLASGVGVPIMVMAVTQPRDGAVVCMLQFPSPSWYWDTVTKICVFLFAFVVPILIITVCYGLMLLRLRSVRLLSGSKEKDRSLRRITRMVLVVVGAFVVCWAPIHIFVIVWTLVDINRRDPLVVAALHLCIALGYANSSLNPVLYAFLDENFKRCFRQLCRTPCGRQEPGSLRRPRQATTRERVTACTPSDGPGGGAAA
Assay [4] has as its target T1, Delta-type opioid receptor (Rattus norvegicus, UniProt P33533). The experiment in a line: Inhibition of binding of [3H][D-Ala2,D-Leu5]enkephalin to Opioid receptor delta 1 in the rat brain homogenate. Type of assay: tissue-based.
Assay [5] concerns the target T2, Mu-type opioid receptor (Cavia porcellus, UniProt P97266). The experiment in a line: Inhibitory potency against Opioid receptor mu 1 in the guinea pig ileum assay. The format is functional, tissue-based. In a few lines:
(§2)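 Guinea pig ileum bioassay. Twitch-height reduction at several doses gave log dose-response curves.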

Assay [6] concerns the target T3, Delta-type opioid receptor (Mus musculus, UniProt P32300). The experiment in a line: Inhibitory potency against Opioid receptor delta 1 in the mouse vas deferens assay. Type of assay: functional, tissue-based. In a few lines:
(§3)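 Vasa deferentia were taken from adult male Swiss Webster albino mice (30-50 g) killed by cervical dislocation. Fat, connective tissue and the blood vessel were removed and semen was expressed. Contractions were recorded with a force transducer, and twitch-height reduction at several doses gave log dose-response curves.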

A short description of assay [7]: IC50 ratio measured as inhibitory potencies in mouse vas deferens and guinea pig ileum assays. The format is functional.
The target of assay [8] is T4, Mu-type opioid receptor (Rattus norvegicus, UniProt P33535). Kind of assay: Inhibition of binding of [3H]naloxone to Opioid receptor mu 1 in the rat brain homogenate. The format is tissue-based.
T4 sequence (P33535 whole entry): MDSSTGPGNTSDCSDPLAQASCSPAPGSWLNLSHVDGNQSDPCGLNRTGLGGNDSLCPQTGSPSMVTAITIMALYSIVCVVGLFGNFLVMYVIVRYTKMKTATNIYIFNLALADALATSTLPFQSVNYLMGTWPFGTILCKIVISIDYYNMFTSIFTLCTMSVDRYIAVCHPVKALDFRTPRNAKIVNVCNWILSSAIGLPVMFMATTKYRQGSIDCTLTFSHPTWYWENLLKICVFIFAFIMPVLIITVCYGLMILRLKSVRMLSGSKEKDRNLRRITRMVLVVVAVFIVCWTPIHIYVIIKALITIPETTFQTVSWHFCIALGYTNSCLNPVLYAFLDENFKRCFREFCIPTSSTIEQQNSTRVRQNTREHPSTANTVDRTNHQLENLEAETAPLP
The target in assay [9] is T4, Mu-type opioid receptor. The experiment in a line: Inhibition of [3H]-naloxone binding to mu receptor in rat brain homogenate. Type of assay: tissue-based.
For assay [10], the target named is T1, Delta-type opioid receptor. Kind of assay: Inhibition of [3H][D-Ala2,D-Leu5]enkephalin binding to Opioid receptor delta 1 in the rat brain homogenate. The format is tissue-based.
Assay [11] deals with Delta-type opioid receptor (Mus musculus) (UniProt P32300). The experiment in a line: IC50 ratio measured as the inhibitory potencies of MVD/GPI.
The target is the same in assay [12]. The experiment in a line: (§4) Ki ratio measured as the inhibitory effect against delta/mu receptor.
Assay [13] addresses Mu-type opioid receptor (Cavia porcellus) (UniProt P97266). The experiment in a line: Sensitivity to naloxone against mu receptor in guinea pig ileum assay. Type of assay: functional, tissue-based. In a few lines:
as §1

The target in assay [14] is Delta-type opioid receptor (Rattus norvegicus) (UniProt P33533). Described as §4.
Chain of Delta-type opioid receptor (Rattus norvegicus) (P33533 whole entry): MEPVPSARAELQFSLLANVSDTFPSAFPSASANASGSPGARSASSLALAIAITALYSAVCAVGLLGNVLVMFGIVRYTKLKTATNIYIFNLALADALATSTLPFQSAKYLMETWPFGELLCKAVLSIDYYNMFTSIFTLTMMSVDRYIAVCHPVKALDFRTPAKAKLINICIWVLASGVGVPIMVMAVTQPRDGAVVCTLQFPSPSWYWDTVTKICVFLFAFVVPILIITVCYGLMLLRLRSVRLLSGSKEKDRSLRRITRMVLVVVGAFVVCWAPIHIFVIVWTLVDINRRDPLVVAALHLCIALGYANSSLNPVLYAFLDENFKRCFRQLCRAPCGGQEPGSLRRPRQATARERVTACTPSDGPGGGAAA
Assay [15] has as its target T4, Mu-type opioid receptor. The experiment in a line: Inhibition of [3H]naloxone binding to Opioid receptor mu 1 in rat brain homogenate. The format is tissue-based.
For assay [16], the target named is T1, Delta-type opioid receptor. The experiment in a line: Inhibition of binding of [3H][D-Ala2,D-Leu5]enkephalin to delta receptor in the rat brain homogenate. Type of assay: tissue-based.
In assay [17] the target is T2, Mu-type opioid receptor. The experiment in a line: Inhibitory potency against mu receptor in guinea pig ileum assay. Type of assay: functional, tissue-based. In a few lines:
as §2

Assay [18] deals with T3, Delta-type opioid receptor. The experiment in a line: Inhibitory potency against Opioid receptor delta 1 in mouse vas deferens assay. The format is functional, tissue-based. In a few lines:
as §3

The target of assay [19] is Mu-type opioid receptor (Mus musculus, UniProt P42866). Kind of assay: Inhibitory potency against Opioid receptor mu 1 in mouse vas deferens assay. Type of assay: functional, tissue-based. In a few lines:
as §3

The results in this text go back to ChEMBL document CHEMBL1121982 (J Med Chem, 1982).

Each structure is given as a SMILES string.

T1 sequence (P33533 whole entry): as above
Chain of Mu-type opioid receptor (Cavia porcellus) (P97266 whole entry): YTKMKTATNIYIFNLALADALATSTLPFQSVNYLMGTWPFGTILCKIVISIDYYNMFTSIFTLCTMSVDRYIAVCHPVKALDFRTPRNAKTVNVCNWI
T2 sequence (P97266 whole entry): as above
T3 sequence (P32300 whole entry): as the sequence (P32300 whole entry) above
Chain of Mu-type opioid receptor (Mus musculus, UniProt P42866) (P42866 whole entry): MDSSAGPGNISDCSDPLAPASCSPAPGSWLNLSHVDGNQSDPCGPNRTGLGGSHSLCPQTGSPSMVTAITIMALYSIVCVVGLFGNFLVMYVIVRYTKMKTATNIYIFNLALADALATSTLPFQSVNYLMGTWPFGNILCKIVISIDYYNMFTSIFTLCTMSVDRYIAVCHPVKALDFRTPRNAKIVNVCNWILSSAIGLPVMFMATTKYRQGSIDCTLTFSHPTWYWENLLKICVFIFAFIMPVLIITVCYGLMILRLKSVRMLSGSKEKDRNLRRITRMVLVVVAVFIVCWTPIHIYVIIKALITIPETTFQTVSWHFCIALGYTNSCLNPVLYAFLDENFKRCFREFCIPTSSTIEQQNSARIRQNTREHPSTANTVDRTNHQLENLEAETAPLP

For `CC(C)C[C@@H]1NC(=O)[C@@H](Cc2ccccc2)NC(=O)CNC(=O)[C@H](NC(=O)[C@@H](N)Cc2ccc(O)cc2)CCNC1=O`, the Ke was determined as 0.122 nM in [1] and 0.576 nM in assay [3]. In addition, the Ratio in assay [2] worked out at 8.33.

For the compound `CC(=O)O.N[C@@H](Cc1ccc(O)cc1)C(=O)N[C@@H]1CCCCNC(=O)[C@H](Cc2ccccc2)NC(=O)CNC1=O`, the IC50 in assay [4] amounted to 98.3 nM; at Mu-type opioid receptor [5], 7.09 nM; in [6], 33.8 nM; at Mu-type opioid receptor [8] it was 5.58 nM. The inhibition constant Ki in assay [4] was 44.7 nM; on Mu-type opioid receptor [8] it was 3.1 nM. In addition, the Ke in assay [1] came to 0.875 nM; in [3], 0.606 nM. The Ratio in [7] was found to be 4.77; in [2], 14.4.

For the compound `CC(C)C[C@@H]1NC(=O)[C@H](Cc2ccccc2)NC(=O)CNC(=O)[C@H](NC(=O)[C@@H](N)Cc2ccc(O)cc2)CCCNC1=O`, the IC50 turned out to be 221 nM in assay [4], 56.6 nM at Mu-type opioid receptor [9] and 48 nM against Mu-type opioid receptor [5]. The results for the Ki (in [10]; on Mu-type opioid receptor [8]) were 100 nM and 31.4 nM, respectively. Moreover, the Ratio in assay [11] worked out at 9.9; in [12], 3.18. Besides, the results for the Ke in assay [3] and in assay [13] were 0.216 nM and 0.671 nM, respectively.

With `CC(=O)O.CC(C)C[C@H]1NC(=O)[C@H](Cc2ccccc2)NC(=O)CNC(=O)[C@H](NC(=O)[C@@H](N)Cc2ccc(O)cc2)CCCCNC1=O`, the IC50 was determined as 47.8 nM in assay [4], 2.39 nM against Mu-type opioid receptor [5], 17.5 nM in [6] and 8.51 nM at Mu-type opioid receptor [8]. The Ke in assay [1] was determined as 0.553 nM; in [3] it was 2.37 nM. The results for the Ki (in assay [10]; on Mu-type opioid receptor [8]) were 21.7 nM and 4.73 nM, respectively. In addition, the Ratio in [7] stood at 7.32; in [2], 4.59.

On to `CC(=O)O.CCC[C@@H](NC(=O)[C@@H](N)Cc1ccc(O)cc1)C(=O)NCC(=O)N[C@@H](Cc1ccccc1)C(=O)N[C@@H](CC(C)C)C(N)=O`, for which the IC50 is 6.81 nM in assay [4], 23.2 nM at Mu-type opioid receptor [5], 21 nM in [6] and 5.89 nM at Mu-type opioid receptor [8]. Moreover, the Ke in assay [1] stood at 0.227 nM; in assay [3], 3.52 nM. Also, the Ki in [10] was found to be 3.1 nM; on Mu-type opioid receptor [8] it was 3.27 nM. Moreover, the Ratio was 0.905 in assay [7] and 0.95 in [14].

`CC(=O)O.CC(C)C[C@@H]1NC(=O)[C@H](Cc2ccccc2)NC(=O)CNC(=O)[C@H](NC(=O)[C@@H](N)Cc2ccc(O)cc2)CNC1=O`: the Ke amounted to 0.275 nM in assay [1] and 0.387 nM in assay [3]. The Ki at Mu-type opioid receptor [15] was determined as 53.2 nM; in assay [10] it was 53.6 nM. For the same compound, the half-inhibitory concentration (IC50) on Mu-type opioid receptor [5] worked out at 23.4 nM; in assay [6] it was 73.1 nM; in assay [16], 118 nM; on Mu-type opioid receptor [8] it was 95.8 nM. For the same compound, the Ratio was found to be 3.12 in assay [7] and 1.01 in assay [2].

On to `CC(C)C[C@H](NC(=O)[C@H](Cc1ccccc1)NC(=O)CNC(=O)[C@@H](C)NC(=O)[C@@H](N)Cc1ccc(O)cc1)C(N)=O`, for which the Ke in [1] stood at 0.401 nM; in assay [3] it was 2.36 nM. The IC50 turned out to be 8.26 nM in [6] and 7.63 nM on Mu-type opioid receptor [17].

For `CC(C)C[C@@H]1NC(=O)[C@H](Cc2ccccc2)NC(=O)CNC(=O)[C@H](NC(=O)[C@@H](N)Cc2ccc(O)cc2)CCCCNC1=O`, the IC50 is 32.2 nM in assay [4], 4.8 nM on Mu-type opioid receptor [5], 22.4 nM at Mu-type opioid receptor [8] and 141 nM in [18]. Moreover, the Ke worked out at 0.416 nM in [1] and 0.36 nM in assay [3]. In addition, the Ki in assay [10] came to 14.6 nM; on Mu-type opioid receptor [8], 12.4 nM. Besides, the results for the Ratio in assay [11] and in assay [12] were 29.4 and 1.18, respectively.

For `CC(=O)O.CCCC[C@@H](NC(=O)[C@@H](N)Cc1ccc(O)cc1)C(=O)NCC(=O)N[C@@H](Cc1ccccc1)C(=O)N[C@@H](CC(C)C)C(N)=O`, the IC50 was 9.57 nM in assay [4], 24.6 nM against Mu-type opioid receptor [5], 25.2 nM in assay [6] and 4.08 nM on Mu-type opioid receptor [8]. The Ke in [1] came to 0.729 nM; in [3], 3.19 nM. The Ki was 4.35 nM in [10] and 2.27 nM on Mu-type opioid receptor [8]. In addition, the results for the Ratio in [7] and in [14] were 1.02 and 1.92, respectively.

Regarding `CC(=O)O.CC(C)C[C@@H]1NC(=O)[C@H](Cc2ccccc2)NC(=O)CNC(=O)[C@H](NC(=O)[C@@H](N)Cc2ccc(O)cc2)CCNC1=O`, the Ratio in assay [7] stood at 5.77.

Consider `CC(=O)O.CC[C@@H](NC(=O)[C@@H](N)Cc1ccc(O)cc1)C(=O)NCC(=O)N[C@@H](Cc1ccccc1)C(=O)N[C@@H](CC(C)C)C(N)=O`, for which the IC50 is 8.94 nM in assay [4], 28.7 nM against Mu-type opioid receptor [5], 10.1 nM at Mu-type opioid receptor [8] and 45.6 nM in assay [18]. Besides, the Ke was found to be 0.181 nM in assay [1] and 1.5 nM in assay [3]. Further, the Ki in [10] stood at 4.06 nM; at Mu-type opioid receptor [8], 5.61 nM. For the same compound, the Ratio stood at 1.59 in [7] and 0.72 in [14].

Turning to `CC(C)C[C@@H]1NC(=O)[C@H](Cc2ccccc2)NC(=O)CNC(=O)[C@H](NC(=O)[C@@H](N)Cc2ccc(O)cc2)CCNC1=O`, the IC50 in assay [4] is 253 nM; against Mu-type opioid receptor [5], 14.1 nM; in [6], 81.4 nM; at Mu-type opioid receptor [8], 24.9 nM. The inhibition constant Ki in [10] stood at 115 nM; at Mu-type opioid receptor [8], 13.8 nM.

For `CN1CC[C@]23CCCC[C@H]2[C@H]1Cc1ccc(O)cc13` [LEVORPHANOL], the Ke in assay [1] came out at 0.127 nM; in assay [3] it was 0.587 nM. The IC50 was 278 nM at Mu-type opioid receptor [19] and 17 nM at Mu-type opioid receptor [5]. Moreover, the Ratio in [7] was determined as 16.4.
